Out of some 340,000 compounds screened, about 540 (0.16%) were called active.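 How the source made its calls: active means inhibition above about 35% when tested at 20 µM (limit read from the data); inactive means the rest.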 Shown is part of a subset that was picked to be rich in actives.
What follows are compounds tested against Hexokinase HKDC1 (Homo sapiens) (UniProt Q2TB90) (assay: blockers of human HKDC1 enzyme activity – biochemical, fluorescence, uHTS, primary screen (AID 493160;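 further: plate controls were DMSO wells with enzyme for no effect and DMSO wells lacking enzyme for full effect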)). Conditions: recombinant HKDC1, G6PDH/diaphorase resazurin coupled fluorescence; at 20 µM; stronger effect = higher value.
Chain of Hexokinase HKDC1 (Homo sapiens) (Q2TB90 whole entry, looked up): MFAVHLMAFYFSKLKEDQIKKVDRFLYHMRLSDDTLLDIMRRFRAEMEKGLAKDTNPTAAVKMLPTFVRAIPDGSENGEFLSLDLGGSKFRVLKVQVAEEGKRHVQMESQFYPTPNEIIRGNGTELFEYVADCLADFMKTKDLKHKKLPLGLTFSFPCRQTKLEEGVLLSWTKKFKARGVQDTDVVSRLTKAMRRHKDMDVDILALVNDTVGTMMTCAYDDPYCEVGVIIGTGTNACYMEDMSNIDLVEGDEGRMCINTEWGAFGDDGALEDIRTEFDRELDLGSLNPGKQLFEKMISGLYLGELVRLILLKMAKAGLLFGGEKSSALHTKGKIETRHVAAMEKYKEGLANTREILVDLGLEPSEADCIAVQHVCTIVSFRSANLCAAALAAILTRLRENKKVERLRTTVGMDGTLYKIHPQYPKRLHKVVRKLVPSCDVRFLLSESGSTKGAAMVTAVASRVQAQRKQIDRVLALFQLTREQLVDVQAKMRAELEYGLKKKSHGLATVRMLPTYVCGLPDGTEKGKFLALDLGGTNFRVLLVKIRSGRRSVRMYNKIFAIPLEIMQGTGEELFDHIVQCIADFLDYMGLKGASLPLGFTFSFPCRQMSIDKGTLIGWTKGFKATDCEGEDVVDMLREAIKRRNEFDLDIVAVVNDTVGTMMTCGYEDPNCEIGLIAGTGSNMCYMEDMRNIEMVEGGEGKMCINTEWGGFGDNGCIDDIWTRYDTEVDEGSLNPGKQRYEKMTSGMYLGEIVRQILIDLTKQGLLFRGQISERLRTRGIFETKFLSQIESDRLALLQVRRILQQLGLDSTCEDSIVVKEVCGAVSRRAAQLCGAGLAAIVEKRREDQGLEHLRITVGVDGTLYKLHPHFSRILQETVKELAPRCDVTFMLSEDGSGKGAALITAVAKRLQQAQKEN
Summary of the method: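 Assay system: recombinant HKDC1 hexokinase; detection: coupled resazurin fluorescence, excitation 525 nm, emission 613 nm; benchmarks: DMSO-plus-enzyme-mix negative control, buffer-substituted positive control; compound dosing: single 20 µM dose; schedule: 90 min at room temperature in dark; also added: glucose plus 1 mM ATP as hexokinase substrates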

Structure (SMILES) | inhibition
CCOc1ccccc1-c1nc(CN2CCC(C(=O)N3CCOCC3)CC2)c(C)o1 | -3.93% (inactive)
Cn1c2ccccc2c2cc(/C=C(\NC(=O)c3ccccc3)C(=O)NCC(=O)O)ccc21 | -5.19% (inactive)
Cc1cc(=O)[nH]c2nnnn12 | 7.5% (inactive)
CN(C)c1ccc(C(=S)N2CCN(C(=S)Nc3ccc(Cl)cc3)CC2)cc1 | 7.9% (inactive)
CC1CC(C)CN(C(=O)CSc2nnc(CSc3ncccn3)n2C)C1 (centres undefined) | -4.12% (inactive)
COc1ccc(CCN2CNc3c(c(=O)n(C)c(=O)n3C)C2)cc1OC | 6.26% (inactive)
COc1ccc(C(C)C)cc1S(=O)(=O)Nc1ncn[nH]1 | -3.49% (inactive)
COc1ccc(N(CC(=O)N/N=C/c2cccc3c2OCCO3)S(=O)(=O)c2ccc(NC(C)=O)cc2)cc1 | 38.1% (active)
CCn1c(SCC(=O)Nc2cc(C)ccc2C)nnc1-c1cnccn1 | 2.21% (inactive)
COc1ccc2c(c1)c(=Cc1ccc(N(C)C)cc1)c1cc(-c3ccccc3)[n+](C)n12 | 43.2% (active)
Cc1ccc(N(C(=O)c2ccc(S(=O)(=O)N(C)C)cc2)C2C=CS(=O)(=O)C2)cc1 (centres undefined) | -6.81% (inactive)
CN(C(=O)CSc1cccc[n+]1[O-])C1CCCCC1 | -5.14% (inactive)
Fc1ccccc1OCCSc1nc2ccccc2o1 | 7.74% (inactive)
COc1ccc(CCNC(=O)C(Sc2ccccn2)c2ccccc2)cc1OC (centres undefined) | -5.11% (inactive)
Cc1ccc(O)c(NC(=O)c2cc(-c3ccco3)on2)c1 | -2.87% (inactive)
CCN(CC(=O)Nc1ccc2c(c1)OCO2)S(=O)(=O)c1ccccc1 | -0.97% (inactive)
CC(C)CCSc1ncnc2c1oc1nc3c(cc12)COC(C)(C)C3 | 1.9% (inactive)
CC(=O)N(C1=C(Cl)C(=O)c2ccccc2C1=O)c1ccc(C(=O)O)cc1 | 52.2% (active)
O=C(CNC(=O)c1cc(=O)[nH]c2ccccc12)Nc1ccc(F)c(F)c1 | -8.3% (inactive)
CCOC(=O)c1ccc(NC(=O)c2nc[nH]c2C(=O)N[C@@H](CCCCNC(=O)OC(C)(C)C)C(=O)OC(C)(C)C)cc1 | 3.03% (inactive)
CCCN(CC(=O)Nc1ccccc1C)C(=O)c1ccc(OCC(=O)N2CCOCC2)c(OCC)c1 | -2.45% (inactive)
CCOC(=O)C1=C(c2ccc(OC)cc2)C(=O)c2ccccc2C1=O | 81.4% (active)
COc1ccc(Nc2ncc(C(=O)N3CCN(c4ccccc4OC)CC3)c3ccccc23)cc1 | 3.14% (inactive)
Cc1cc(C)n(CCNC(=O)CC2C(=O)NCCN2Cc2ccc(C)o2)n1 (centres undefined) | -9.7% (inactive)

— PubChem BioAssay AID493160 (Sanford-Burnham Center for Chemical Genomics, 2011)
